In ChEMBL document CHEMBL1122337, “Syntheses of iron bis(pyridoxal isonicotinoylhydrazone)s and the in vivo iron-removal properties of some pyridoxal derivatives” (J Med Chem, 1983):

Experiments:
Type in all cases: ADME, organism-based
Rattus norvegicus [1] = test: % distribution of the radioiron in blood of rat followed by intravenous injection of chelating agent; conditions: in vivo
Rattus norvegicus [2] = test: % distribution of the radioiron in rat kidney followed by intravenous injection of chelating agent; conditions: in vivo
Rattus norvegicus [3] = test: % distribution of the radioiron in rat liver followed by intravenous injection of chelating agent; conditions: in vivo
Rattus norvegicus [4] = test: % distribution of the radioiron in rat spleen followed by intravenous injection of chelating agent; conditions: in vivo
Rattus norvegicus [5] = species: Rattus norvegicus; test: […] determined in faces of rat followed by […] of chelating agent; conditions: in vivo, iv
In short: (§1)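 Normal rats. Storage iron was labelled with [⁵⁹Fe]ferritin, given im as 1 mL in sterile normal saline (0.2–0.4 μCi ⁵⁹Fe/mL, 40 μg ferritin iron). The ferritin was prepared in vivo from [⁵⁹Fe]citrate in iron-dextran-loaded rats. Chelator was given separately afterwards, 40 mg im as aqueous solution. Blood, liver, spleen and kidney were gamma-counted. Stool and urine were collected separately in metabolic cages. Results are percent of injected ⁵⁹Fe.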

Rattus norvegicus [6] = species: Rattus norvegicus; test: […] determined in urine of rat followed by […] of chelating agent; conditions: in vivo, iv; in short: as §1
Rattus norvegicus [7] = test: % distribution of the radioiron in blood of rats followed by intravenous injection of transferrin pre-incubated with 10 mg of chelating agent; conditions: in vivo
In short: (§2)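 Normal rats. Fresh rat plasma was labelled with ⁵⁹FeCl₃ plus excess citrate (citrate:Fe >50:1; final 0.5 μCi ⁵⁹Fe/mL). It was preincubated with 10 mg chelating agent and 1 mL was injected iv. Blood (1 mL), weighed liver portions, and whole spleen and kidney were counted in a well-type gamma counter. Feces and urine were collected separately in metabolic cages. Results are percent of injected ⁵⁹Fe ± SD.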

Rattus norvegicus [8] = test: % distribution of the radioiron in rat kidney followed by intravenous injection of transferrin pre-incubated with 10 mg of chelating agent; conditions: in vivo; in short: as §2
Rattus norvegicus [9] = test: % distribution of the radioiron in rat liver followed by intravenous injection of transferrin preincubated with 10 mg of chelating agent; conditions: in vivo; in short: as §2
Rattus norvegicus [10] = test: % distribution of the radioiron in rat spleen followed by intravenous injection of transferrin pre-incubated with 10 mg of chelating agent; conditions: in vivo; in short: as §2
Rattus norvegicus [11] = test: % excretion of radioiron determined in feces of rat followed by intravenous injection of transferrin pre-incubated with 10 mg of chelating agent; conditions: in vivo; in short: as §2
Rattus norvegicus [12] = test: % excretion of radioiron determined in urine of rat followed by intravenous injection of transferrin preincubated with 10 mg of chelating agent; conditions: in vivo; in short: as §2

Row | Distribution (Rattus norvegicus [1]) [%] | Distribution (Rattus norvegicus [2]) [%] | Distribution (Rattus norvegicus [3]) [%] | Distribution (Rattus norvegicus [4]) [%] | Distribution (Rattus norvegicus [5]) [%] | Distribution (Rattus norvegicus [6]) [%] | Distribution (Rattus norvegicus [7]) [%] | Distribution (Rattus norvegicus [8]) [%] | Distribution (Rattus norvegicus [9]) [%] | Distribution (Rattus norvegicus [10]) [%] | Distribution (Rattus norvegicus [11]) [%] | Distribution (Rattus norvegicus [12]) [%] | Compound
1 | 19.4 | 0.4 | 63.2 | 0.55 | 7.3 | 0.08 |  |  |  |  |  |  | Cc1ncc(CO)c(/C=N/NC(=O)OC(C)(C)C)c1O
2 | 19 | 0.4 | 63.8 | 0.7 | 8.6 | 0.03 |  |  |  |  |  |  | CCOC(=O)N/N=C/c1c(CO)cnc(C)c1O
3 | 19.1 | 0.4 | 60.2 | 0.8 | 6.5 | 0.01 |  |  |  |  |  |  | Cc1csc(N/N=C/c2c(CO)cnc(C)c2O)n1
4 | 2.3 | 0.3 | 78.7 | 0.5 | 12 | 0.05 | 32 | 0.6 | 9.6 | 0.4 | 32.8 | 4.3 | Cc1ncc(CO)c(/C=N/NC(=O)c2ccncc2)c1O [PYRIDOXAL ISONICOTINOYL HYDRAZONE]
5 | 1.8 | 0.3 | 71.3 | 0.4 | 15.5 | 0.08 | 7.4 | 0.6 | 3 | 0.2 | 18.7 | 62.9 | CC(=O)N(O)CCCCCNC(=O)CCC(=O)N(O)CCCCCNC(=O)CCC(=O)N(O)CCCCCN [DEFEROXAMINE]
6 |  |  |  |  |  |  | 31.7 | 0.8 | 15.7 | 0.6 | 10.4 | 0.8 | CC(=O)OCc1cnc(C)c(O)c1/C=N\NC(=O)c1ccncc1
7 |  |  |  |  |  |  | 27 | 0.8 | 14.7 | 0.6 | 3.3 | 0.02 | COc1ccc(COC(=O)N/N=C/c2c(CO)cnc(C)c2O)cc1
8 | 19.6 | 0.5 | 66.7 | 0.6 | 8.2 | 0.04 |  |  |  |  |  |  | Cc1ncc(CO)c(/C=N/Nc2nc(-c3ccccc3)cs2)c1O
9 |  |  |  |  |  |  | 39.6 | 1 | 16.2 | 0.9 | 6 | 0.3 | Cc1ncc(CO)c(/C=N/NC(=O)c2cccnc2)c1O
10 |  |  |  |  |  |  | 27.9 | 1 | 12.6 | 0.6 | 6.8 | 0.4 | Cc1ncc(CO)c(/C=N/NC(=O)c2ccnc3ccccc23)c1O
11 | 12.3 | 0.3 | 82.4 | 1 | 4.1 | 0.09 |  |  |  |  |  |  | Cc1ncc(CO)c(/C=N/NC(N)=O)c1O
